Experimental data taken from ChEMBL document CHEMBL5058577, “EUbOPEN Chemogenomics Library 2 (Multiplex)” (2022).

Test system: U2OS
Test: Multiplex assay against U2OS
Assay type: toxicity, cell-based
Conditions: human
How it was run: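 Live cells were stained at seeding with Hoechst33342, BioTracker Green Microtubule Cytoskeleton Dye, MitoTracker Red and Annexin V Alexa Fluor 680, then imaged on a CQ1 microscope at 37°C and 5% CO2 after compound addition. CellPathfinder machine-learning gating split cells into Hoechst high-intensity objects or normal cells. Normal cells were split into healthy, pyknosed or fragmented nuclei, and pyknosed cells into mitotic or apoptotic. Tubulin, mitochondrial-mass and membrane-permeability phenotypes are per cents of healthy-nucleus cells.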

[1] = 12 h, 1 µM, compound concentration 1 uM, replicate 1
[2] = 12 h, 1 µM, compound concentration 1 uM, replicate 2
[3] = 12 h, 10 µM, compound concentration 10 uM, replicate 1
[4] = 12 h, 10 µM, compound concentration 10 uM, replicate 2
[5] = 24 h, 1 µM, compound concentration 1 uM, replicate 1
[6] = 24 h, 1 µM, compound concentration 1 uM, replicate 2
[7] = 24 h, 10 µM, compound concentration 10 uM, replicate 1
[8] = 24 h, 10 µM, compound concentration 10 uM, replicate 2
[9] = 48 h, 1 µM, compound concentration 1 uM, replicate 1
[10] = 48 h, 1 µM, compound concentration 1 uM, replicate 2
[11] = 48 h, 10 µM, compound concentration 10 uM, replicate 1
[12] = 48 h, 10 µM, compound concentration 10 uM, replicate 2

SMILES: OCCCNc1cc(-c2ccnc(Nc3cccc(Cl)c3)n2)ccn1
- Population Apoptotic (%) [1]: 88%
- Population Fragmented Nuclei (%) [1]: 38%
- Population Healthy Nuclei (%) [1]: 52%
- Population Hoechst High Intensity Objects (%) [1]: 3%
- Population Membrane Permeable-Phenotype (%) [1]: 8%
- Population Mitochondria Different-Phenotype (%) [1]: 4%
- Population Mitotic Cells (%) [1]: 11%
- Population Normal (%) [1]: 97%
- Population Pyknosed Nuclei (%) [1]: 9%
- Population Tubulin-Different-Phenotype (%) [1]: 4%
- Total Cell Count [1]: 200
- Population Apoptotic (%) [2]: 80%
- Population Fragmented Nuclei (%) [2]: 27%
- Population Healthy Nuclei (%) [2]: 51%
- Population Hoechst High Intensity Objects (%) [2]: 5%
- Population Membrane Permeable-Phenotype (%) [2]: 10%
- Population Mitochondria Different-Phenotype (%) [2]: 18%
- Population Mitotic Cells (%) [2]: 20%
- Population Normal (%) [2]: 94%
- Population Pyknosed Nuclei (%) [2]: 20%
- Population Tubulin-Different-Phenotype (%) [2]: 5%
- Total Cell Count [2]: 76
- Population Apoptotic (%) [3]: 85%
- Population Fragmented Nuclei (%) [3]: 37%
- Population Healthy Nuclei (%) [3]: 56%
- Population Hoechst High Intensity Objects (%) [3]: 4%
- Population Membrane Permeable-Phenotype (%) [3]: 46%
- Population Mitochondria Different-Phenotype (%) [3]: 36%
- Population Mitotic Cells (%) [3]: 14%
- Population Normal (%) [3]: 95%
- Population Pyknosed Nuclei (%) [3]: 6%
- Population Tubulin-Different-Phenotype (%) [3]: 46%
- Total Cell Count [3]: 237
- Population Apoptotic (%) [4]: 91%
- Population Fragmented Nuclei (%) [4]: 24%
- Population Healthy Nuclei (%) [4]: 64%
- Population Hoechst High Intensity Objects (%) [4]: 10%
- Population Membrane Permeable-Phenotype (%) [4]: 47%
- Population Mitochondria Different-Phenotype (%) [4]: 51%
- Population Mitotic Cells (%) [4]: 8%
- Population Normal (%) [4]: 89%
- Population Pyknosed Nuclei (%) [4]: 11%
- Population Tubulin-Different-Phenotype (%) [4]: 61%
- Total Cell Count [4]: 118
- Population Apoptotic (%) [5]: 96%
- Population Fragmented Nuclei (%) [5]: 43%
- Population Healthy Nuclei (%) [5]: 43%
- Population Hoechst High Intensity Objects (%) [5]: 7%
- Population Membrane Permeable-Phenotype (%) [5]: 10%
- Population Mitochondria Different-Phenotype (%) [5]: 10%
- Population Mitotic Cells (%) [5]: 4%
- Population Normal (%) [5]: 92%
- Population Pyknosed Nuclei (%) [5]: 13%
- Population Tubulin-Different-Phenotype (%) [5]: 6%
- Total Cell Count [5]: 200
- Population Apoptotic (%) [6]: 94%
- Population Fragmented Nuclei (%) [6]: 40%
- Population Healthy Nuclei (%) [6]: 33%
- Population Membrane Permeable-Phenotype (%) [6]: 16%
- Population Mitochondria Different-Phenotype (%) [6]: 25%
- Population Mitotic Cells (%) [6]: 5%
- Population Pyknosed Nuclei (%) [6]: 25%
- Population Tubulin-Different-Phenotype (%) [6]: 16%
- Total Cell Count [6]: 77
- Population Apoptotic (%) [7]: 88%
- Population Fragmented Nuclei (%) [7]: 37%
- Population Healthy Nuclei (%) [7]: 50%
- Population Hoechst High Intensity Objects (%) [7]: 11%
- Population Membrane Permeable-Phenotype (%) [7]: 34%
- Population Mitochondria Different-Phenotype (%) [7]: 40%
- Population Mitotic Cells (%) [7]: 12%
- Population Normal (%) [7]: 88%
- Population Pyknosed Nuclei (%) [7]: 12%
- Population Tubulin-Different-Phenotype (%) [7]: 37%
- Total Cell Count [7]: 229
- Population Apoptotic (%) [8]: 95%
- Population Fragmented Nuclei (%) [8]: 30%
- Population Healthy Nuclei (%) [8]: 49%
- Population Hoechst High Intensity Objects (%) [8]: 12%
- Population Membrane Permeable-Phenotype (%) [8]: 43%
- Population Mitochondria Different-Phenotype (%) [8]: 54%
- Population Mitotic Cells (%) [8]: 4%
- Population Normal (%) [8]: 87%
- Population Pyknosed Nuclei (%) [8]: 20%
- Population Tubulin-Different-Phenotype (%) [8]: 61%
- Total Cell Count [8]: 128
- Population Apoptotic (%) [9]: 95%
- Population Fragmented Nuclei (%) [9]: 56%
- Population Healthy Nuclei (%) [9]: 22%
- Population Hoechst High Intensity Objects (%) [9]: 16%
- Population Membrane Permeable-Phenotype (%) [9]: 30%
- Population Mitochondria Different-Phenotype (%) [9]: 14%
- Population Mitotic Cells (%) [9]: 4%
- Population Normal (%) [9]: 83%
- Population Pyknosed Nuclei (%) [9]: 21%
- Population Tubulin-Different-Phenotype (%) [9]: 26%
- Total Cell Count [9]: 227
- Population Apoptotic (%) [10]: 100%
- Population Fragmented Nuclei (%) [10]: 59%
- Population Healthy Nuclei (%) [10]: 11%
- Population Hoechst High Intensity Objects (%) [10]: 12%
- Population Mitochondria Different-Phenotype (%) [10]: 20%
- Population Mitotic Cells (%) [10]: 0%
- Population Normal (%) [10]: 87%
- Population Pyknosed Nuclei (%) [10]: 28%
- Population Tubulin-Different-Phenotype (%) [10]: 10%
- Total Cell Count [10]: 99
- Population Apoptotic (%) [11]: 94%
- Population Fragmented Nuclei (%) [11]: 47%
- Population Healthy Nuclei (%) [11]: 31%
- Population Hoechst High Intensity Objects (%) [11]: 21%
- Population Membrane Permeable-Phenotype (%) [11]: 43%
- Population Mitochondria Different-Phenotype (%) [11]: 45%
- Population Mitotic Cells (%) [11]: 5%
- Population Normal (%) [11]: 78%
- Population Pyknosed Nuclei (%) [11]: 21%
- Population Tubulin-Different-Phenotype (%) [11]: 45%
- Total Cell Count [11]: 223
- Population Apoptotic (%) [12]: 96%
- Population Fragmented Nuclei (%) [12]: 50%
- Population Healthy Nuclei (%) [12]: 25%
- Population Hoechst High Intensity Objects (%) [12]: 23%
- Population Membrane Permeable-Phenotype (%) [12]: 65%
- Population Mitochondria Different-Phenotype (%) [12]: 34%
- Population Mitotic Cells (%) [12]: 4%
- Population Normal (%) [12]: 76%
- Population Pyknosed Nuclei (%) [12]: 24%
- Population Tubulin-Different-Phenotype (%) [12]: 65%
- Total Cell Count [12]: 134

SMILES: C[C@@H]1CC(=O)Nc2cccc(-c3ccc4c(c3)c(-c3cnn(C)c3)nn4C)c2N1
- Population Apoptotic (%) [1]: 92%
- Population Fragmented Nuclei (%) [1]: 20%
- Population Healthy Nuclei (%) [1]: 73%
- Population Hoechst High Intensity Objects (%) [1]: 1%
- Population Membrane Permeable-Phenotype (%) [1]: 7%
- Population Mitochondria Different-Phenotype (%) [1]: 4%
- Population Mitotic Cells (%) [1]: 7%
- Population Normal (%) [1]: 98%
- Population Pyknosed Nuclei (%) [1]: 6%
- Population Tubulin-Different-Phenotype (%) [1]: 6%
- Total Cell Count [1]: 233
- Population Apoptotic (%) [2]: 88%
- Population Fragmented Nuclei (%) [2]: 16%
- Population Healthy Nuclei (%) [2]: 75%
- Population Membrane Permeable-Phenotype (%) [2]: 5%
- Population Mitochondria Different-Phenotype (%) [2]: 2%
- Population Mitotic Cells (%) [2]: 11%
- Population Pyknosed Nuclei (%) [2]: 7%
- Population Tubulin-Different-Phenotype (%) [2]: 2%
- Total Cell Count [2]: 116
- Population Apoptotic (%) [3]: 86%
- Population Fragmented Nuclei (%) [3]: 29%
- Population Healthy Nuclei (%) [3]: 58%
- Population Hoechst High Intensity Objects (%) [3]: 2%
- Population Membrane Permeable-Phenotype (%) [3]: 11%
- Population Mitochondria Different-Phenotype (%) [3]: 11%
- Population Mitotic Cells (%) [3]: 13%
- Population Normal (%) [3]: 97%
- Population Pyknosed Nuclei (%) [3]: 12%
- Population Tubulin-Different-Phenotype (%) [3]: 8%
- Total Cell Count [3]: 235
- Population Apoptotic (%) [4]: 33%
- Population Fragmented Nuclei (%) [4]: 21%
- Population Healthy Nuclei (%) [4]: 74%
- Population Hoechst High Intensity Objects (%) [4]: 1%
- Population Membrane Permeable-Phenotype (%) [4]: 7%
- Population Mitochondria Different-Phenotype (%) [4]: 7%
- Population Mitotic Cells (%) [4]: 66%
- Population Normal (%) [4]: 98%
- Population Pyknosed Nuclei (%) [4]: 4%
- Total Cell Count [4]: 76
- Population Apoptotic (%) [5]: 95%
- Population Fragmented Nuclei (%) [5]: 20%
- Population Healthy Nuclei (%) [5]: 71%
- Population Hoechst High Intensity Objects (%) [5]: 2%
- Population Membrane Permeable-Phenotype (%) [5]: 5%
- Population Mitochondria Different-Phenotype (%) [5]: 2%
- Population Mitotic Cells (%) [5]: 4%
- Population Normal (%) [5]: 97%
- Population Pyknosed Nuclei (%) [5]: 7%
- Population Tubulin-Different-Phenotype (%) [5]: 2%
- Total Cell Count [5]: 294
- Population Apoptotic (%) [6]: 100%
- Population Fragmented Nuclei (%) [6]: 22%
- Population Healthy Nuclei (%) [6]: 74%
- Population Hoechst High Intensity Objects (%) [6]: 1%
- Population Membrane Permeable-Phenotype (%) [6]: 1%
- Population Mitochondria Different-Phenotype (%) [6]: 1%
- Population Mitotic Cells (%) [6]: 0%
- Population Normal (%) [6]: 98%
- Population Pyknosed Nuclei (%) [6]: 4%
- Population Tubulin-Different-Phenotype (%) [6]: 0%
- Total Cell Count [6]: 152
- Population Apoptotic (%) [7]: 90%
- Population Fragmented Nuclei (%) [7]: 24%
- Population Healthy Nuclei (%) [7]: 63%
- Population Hoechst High Intensity Objects (%) [7]: 4%
- Population Membrane Permeable-Phenotype (%) [7]: 7%
- Population Mitochondria Different-Phenotype (%) [7]: 6%
- Population Mitotic Cells (%) [7]: 10%
- Population Normal (%) [7]: 95%
- Population Pyknosed Nuclei (%) [7]: 11%
- Population Tubulin-Different-Phenotype (%) [7]: 3%
- Total Cell Count [7]: 266
- Population Apoptotic (%) [8]: 83%
- Population Fragmented Nuclei (%) [8]: 15%
- Population Healthy Nuclei (%) [8]: 78%
- Population Hoechst High Intensity Objects (%) [8]: 1%
- Population Membrane Permeable-Phenotype (%) [8]: 6%
- Population Mitochondria Different-Phenotype (%) [8]: 1%
- Population Mitotic Cells (%) [8]: 16%
- Population Normal (%) [8]: 98%
- Population Pyknosed Nuclei (%) [8]: 6%
- Population Tubulin-Different-Phenotype (%) [8]: 4%
- Total Cell Count [8]: 97
- Population Apoptotic (%) [9]: 100%
- Population Fragmented Nuclei (%) [9]: 19%
- Population Healthy Nuclei (%) [9]: 73%
- Population Hoechst High Intensity Objects (%) [9]: 1%
- Population Membrane Permeable-Phenotype (%) [9]: 4%
- Population Mitochondria Different-Phenotype (%) [9]: 2%
- Population Mitotic Cells (%) [9]: 0%
- Population Normal (%) [9]: 98%
- Population Pyknosed Nuclei (%) [9]: 6%
- Population Tubulin-Different-Phenotype (%) [9]: 3%
- Total Cell Count [9]: 437
- Population Fragmented Nuclei (%) [10]: 13%
- Population Healthy Nuclei (%) [10]: 77%
- Population Membrane Permeable-Phenotype (%) [10]: 2%
- Population Pyknosed Nuclei (%) [10]: 8%
- Population Tubulin-Different-Phenotype (%) [10]: 2%
- Total Cell Count [10]: 224
- Population Apoptotic (%) [11]: 100%
- Population Fragmented Nuclei (%) [11]: 28%
- Population Healthy Nuclei (%) [11]: 65%
- Population Hoechst High Intensity Objects (%) [11]: 3%
- Population Membrane Permeable-Phenotype (%) [11]: 8%
- Population Mitochondria Different-Phenotype (%) [11]: 3%
- Population Mitotic Cells (%) [11]: 0%
- Population Normal (%) [11]: 96%
- Population Pyknosed Nuclei (%) [11]: 5%
- Population Tubulin-Different-Phenotype (%) [11]: 5%
- Total Cell Count [11]: 394
- Population Fragmented Nuclei (%) [12]: 23%
- Population Healthy Nuclei (%) [12]: 71%
- Population Hoechst High Intensity Objects (%) [12]: 4%
- Population Membrane Permeable-Phenotype (%) [12]: 3%
- Population Mitochondria Different-Phenotype (%) [12]: 0%
- Population Normal (%) [12]: 95%
- Population Pyknosed Nuclei (%) [12]: 4%
- Population Tubulin-Different-Phenotype (%) [12]: 3%
- Total Cell Count [12]: 149
